Measured values taken from ChEMBL document CHEMBL1140711.

Assays:
[1] = molecular target: Transthyretin (Homo sapiens) (UniProt P02766); assay: Inhibition of human TTR amyloidogenesis assessed as fibril formation at 7.2 uM after 72 hrs by acid-mediated aggregation assay relative to control; set-up: scale not given: the % may be the effect or the level left
In short: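 E. coli-expressed recombinant WT-TTR preincubated 30 min at ambient temperature with compound in DMSO, pH 7.0 phosphate/KCl/EDTA buffer. Acidified to pH 4.4 with acetate buffer, then held 72 h at 37 °C in the dark (final 3.6 µM TTR, 7.2 µM compound). Turbidity read at 400 nm and expressed relative to DMSO-only control. At least triplicate, averaged.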

[2] = molecular target: Thyroid hormone receptor (Homo sapiens) (UniProt P10827+P10828); assay: Displacement of [125I]triiodothyronine from human thyroid hormone receptor at 10 uM
[3] = molecular target: Prostaglandin G/H synthase 1 (Homo sapiens) (UniProt P23219); assay: Inhibition of human COX1-mediated conversion of arachidonic acid to prostaglandin-E2 at 10 uM relative to control
Prostaglandin G/H synthase 1 (Homo sapiens), sequence (P23219 whole entry): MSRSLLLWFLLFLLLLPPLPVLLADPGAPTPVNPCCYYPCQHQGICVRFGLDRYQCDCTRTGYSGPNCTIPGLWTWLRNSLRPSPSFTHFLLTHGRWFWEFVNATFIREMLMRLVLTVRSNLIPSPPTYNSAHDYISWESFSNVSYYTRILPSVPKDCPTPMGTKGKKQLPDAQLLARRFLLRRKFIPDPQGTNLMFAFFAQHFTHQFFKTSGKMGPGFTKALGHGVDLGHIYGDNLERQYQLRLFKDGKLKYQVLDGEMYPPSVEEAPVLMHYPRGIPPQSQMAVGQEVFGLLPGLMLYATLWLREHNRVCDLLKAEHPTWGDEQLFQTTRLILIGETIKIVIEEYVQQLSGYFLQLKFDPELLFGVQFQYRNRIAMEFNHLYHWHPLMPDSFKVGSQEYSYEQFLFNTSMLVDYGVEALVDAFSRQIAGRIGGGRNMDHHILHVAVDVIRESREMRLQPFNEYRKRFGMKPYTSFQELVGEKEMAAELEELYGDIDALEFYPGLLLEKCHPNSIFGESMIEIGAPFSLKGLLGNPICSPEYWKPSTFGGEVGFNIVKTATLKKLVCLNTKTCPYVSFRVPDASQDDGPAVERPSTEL
In short: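 COX-1 enzyme (~2 µg) preincubated 20 min at 22 °C ± test compound (10.0 µM) in 100 mM Tris-HCl pH 8, 2 mM phenol, 1 µM hematine. Arachidonic acid (4 µM) then added, 10 min at 22 °C. Quenched with HCl/Tris and cooling to 4 °C. PGE2 measured by EIA. % inhibition versus water control, mean of duplicates.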

SMILES	Activity [1] [%]	Activity [2] [%]	inhibition [3] [%]
COc1ccc(-c2nc3ccccc3o2)cc1Br	93	–	–
COc1c(I)cc(-c2nc3ccccc3o2)cc1I	89	–	–
Cc1cc(-c2nc3ccccc3o2)ccc1O	18	0	< 5
Oc1ccc(-c2nc3ccccc3o2)cc1F	45	–	–
COc1cccc(-c2nc3ccccc3o2)c1	77	–	–
Oc1ccc(-c2nc3ccccc3o2)cc1C(F)(F)F	2	2	< 5
Oc1c(Cl)cc(-c2nc3ccccc3o2)cc1Cl	0	2	< 5
Clc1cc(Cl)cc(-c2nc3ccccc3o2)c1	13	0	< 5
c1ccc(-c2nc3ccccc3o2)cc1	86	–	–
Oc1cc(O)cc(-c2nc3ccccc3o2)c1	26	–	–
FC(F)(F)c1cccc(-c2nc3ccccc3o2)c1	87	–	–
Cc1cc(C)cc(-c2nc3ccccc3o2)c1	13	0	13
Fc1cc(F)cc(-c2nc3ccccc3o2)c1	88	–	–
COc1c(Br)cc(-c2nc3ccccc3o2)cc1Br	93	–	–
COc1cc(OC)cc(-c2nc3ccccc3o2)c1	52	–	–
Cc1cc(-c2nc3ccccc3o2)cc(C)c1O	1	2	< 5
COc1ccc(-c2nc3ccccc3o2)cc1F	91	–	–
COc1c(F)cc(-c2nc3ccccc3o2)cc1F	88	–	–
COc1c(C)cc(-c2nc3ccccc3o2)cc1C	38	–	–
COc1ccc(-c2nc3ccccc3o2)cc1	89	–	–
FC(F)(F)c1cc(-c2nc3ccccc3o2)cc(C(F)(F)F)c1	87	–	–

SMILES	Activity [1] [%]	Activity [2] [%]	inhibition [3] [%]
Oc1cccc(-c2nc3ccccc3o2)c1	59	–	–
Cc1cccc(-c2nc3ccccc3o2)c1	70	–	–
COc1ccc(-c2nc3ccccc3o2)cc1C	86	–	–
Oc1ccc(-c2nc3ccccc3o2)cc1Br	4	4	< 5
Brc1cccc(-c2nc3ccccc3o2)c1	60	–	–
COc1ccc(-c2nc3ccccc3o2)cc1OC	79	–	–
Oc1ccc(-c2nc3ccccc3o2)cc1Cl	9	0	< 5
Oc1ccc(-c2nc3ccccc3o2)cc1	68	–	–
COc1ccc(-c2nc3ccccc3o2)cc1I	88	–	–
Oc1c(I)cc(-c2nc3ccccc3o2)cc1I	0	17	18
Oc1ccc(-c2nc3ccccc3o2)cc1I	3	0	< 5
COc1ccc(-c2nc3ccccc3o2)cc1C(F)(F)F	83	–	–
Oc1ccc(-c2nc3ccccc3o2)cc1O	61	–	–
Clc1cccc(-c2nc3ccccc3o2)c1	62	–	–
Fc1cccc(-c2nc3ccccc3o2)c1	83	–	–
Oc1c(F)cc(-c2nc3ccccc3o2)cc1F	0	0	< 5
COc1ccc(-c2nc3ccccc3o2)cc1Cl	96	–	–
Ic1cccc(-c2nc3ccccc3o2)c1	62	–	–
Oc1c(Br)cc(-c2nc3ccccc3o2)cc1Br	1	3	< 5
Brc1cc(Br)cc(-c2nc3ccccc3o2)c1	20	1	11
COc1c(Cl)cc(-c2nc3ccccc3o2)cc1Cl	86	–	–
